# Source: PMC3698760 (Journal of the American Heart Association: Cardiovascular …, 2013)
# Entries after “also recorded” stand apart in the source; their conditions may differ.
# Experiments:
# [1] = test system: A172 human glioblastoma; experiment: Cellular cholesterol efflux in A172 human cells; type: cell-based; conditions: 4 hours
# In short: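 A172 human glioblastoma cells were grown in DMEM with 10% FBS and antibiotics, then labelled with ³H‑cholesterol. Efflux ran in serum‑free medium with 0.2% BSA, 5 μmol/L T0901317 and 5 μmol/L 9‑cis‑retinoic acid, with or without 10 μmol/L probucol. Acceptor was human apoA‑I or test peptide at 20 μg/mL, or a molar dose series, for 4 h. n=4–5; mean±SD.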
# [2] = Size analysis of HDL interacting with FAMP; conditions: human HDL 2.22 mg/mL, 60 minutes at 37°C; 50, 250, 500 μg/mL FAMP5
# In short: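 Human HDL, adjusted to 2.22 mg/mL in saline containing 0.1% EDTA (pH 7.4), was incubated with 50, 250 or 500 μg/mL test peptide for 60 min at 37°C. Samples were run on nondenaturing 5–20% gradient polyacrylamide gel in Tris-glycine (pH 7.5) for 3 h at 20 mA on ice, then stained with Coomassie R-250.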
# [3] = test system: apoE‐deficient mice; experiment: Plasma lipoprotein profiles analyzed by HPLC, 16-week treatment; type: in vivo; conditions: 3 times a week, 16 weeks
# In short: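 Plasma from apoE−/− mice after 16-week i.p. dosing (3 times weekly) was separated by HPLC into 20 particle-size subfractions. Each subfraction was assayed enzymatically for total cholesterol, free cholesterol, triglycerides and phospholipids; mean±SD.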
# [4] = high-dose 50 mg/kg per day i.p., n=7, mean±SD
# [5] = low-dose 10 mg/kg per day i.p., n=5, mean±SD
substance,measurement,setting,value
H-ALEHLFTLYEKALKALEDLLKKLL-OH [FAMP5],dose dependence of cholesterol efflux on a molar basis,"[1]; A172 cells, presence or absence of 5 μmol/L T0901317 or 9-cis-retinoic acid, n=4",dose‐dependent induction of cholesterol efflux with saturation effects
same,cellular cholesterol efflux: differences of terminal end modifications,"[1]; A172 cells, 20 μg/mL, n=5",no influence by the modification of terminal ends
same,effect of ABCA1 inactivation (probucol) on peptide-mediated cholesterol efflux,"[1]; probucol 10 μmol/L, 20 μg/mL",drastically inhibited; also recorded: not completely abolished
same,HDL particle size on polyacrylamide gel electrophoresis,[2],generated pre‐β1 HDL‐like small particles
same,"Cholesterol, CM (>80 nm)",[3]; [4],173.4 ± 24.0 mg/dL
same,"Cholesterol, HDL (8 to 16 nm)",[3]; [4],20.3 ± 3.1 mg/dL
same,"Cholesterol, LDL (16 to 30 nm)",[3]; [4],157.9 ± 32.1 mg/dL
same,"Cholesterol, VLDL (30 to 80 nm)",[3]; [4],509.1 ± 73.8 mg/dL
same,"Free cholesterol, CM (>80 nm)",[3]; [4],76.6 ± 13.7 mg/dL
same,"Free cholesterol, HDL (8 to 16 nm)",[3]; [4],10.0 ± 1.1 mg/dL
same,"Free cholesterol, LDL (16 to 30 nm)",[3]; [4],75.0 ± 14.1 mg/dL
same,"Free cholesterol, VLDL (30 to 80 nm)",[3]; [4],213.8 ± 33.7 mg/dL
same,"Phospholipids, CM (>80 nm)",[3]; [4],84.3 ± 14.2 mg/dL
same,"Phospholipids, HDL (8 to 16 nm)",[3]; [4],23.1 ± 5.2 mg/dL
same,"Phospholipids, LDL (16 to 30 nm)",[3]; [4],110.6 ± 26.5 mg/dL
same,"Phospholipids, VLDL (30 to 80 nm)",[3]; [4],259.9 ± 44.9 mg/dL
same,"Triglyceride, CM (>80 nm)",[3]; [4],22.1 ± 6.6 mg/dL
same,"Triglyceride, HDL (8 to 16 nm)",[3]; [4],3.7 ± 1.3 mg/dL
same,"Triglyceride, LDL (16 to 30 nm)",[3]; [4],10.4 ± 2.2 mg/dL
same,"Triglyceride, VLDL (30 to 80 nm)",[3]; [4],35.8 ± 9.7 mg/dL
same,"Cholesterol, CM (>80 nm)",[3]; [5],175.4 ± 40.4 mg/dL
same,"Cholesterol, HDL (8 to 16 nm)",[3]; [5],22.0 ± 3.7 mg/dL
same,"Cholesterol, LDL (16 to 30 nm)",[3]; [5],133.1 ± 16.1 mg/dL
same,"Cholesterol, VLDL (30 to 80 nm)",[3]; [5],529.9 ± 135.3 mg/dL
same,"Free cholesterol, CM (>80 nm)",[3]; [5],70.7 ± 14.4 mg/dL
same,"Free cholesterol, HDL (8 to 16 nm)",[3]; [5],9.1 ± 0.6 mg/dL
same,"Free cholesterol, LDL (16 to 30 nm)",[3]; [5],65.6 ± 6.0 mg/dL
same,"Free cholesterol, VLDL (30 to 80 nm)",[3]; [5],220.1 ± 49.0 mg/dL
same,"Phospholipids, CM (>80 nm)",[3]; [5],78.4 ± 15.3 mg/dL
same,"Phospholipids, HDL (8 to 16 nm)",[3]; [5],29.1 ± 4.9 mg/dL
same,"Phospholipids, LDL (16 to 30 nm)",[3]; [5],94.4 ± 10.4 mg/dL
same,"Phospholipids, VLDL (30 to 80 nm)",[3]; [5],263.8 ± 53.4 mg/dL
same,"Triglyceride, CM (>80 nm)",[3]; [5],26.1 ± 16.8 mg/dL
same,"Triglyceride, HDL (8 to 16 nm)",[3]; [5],2.9 ± 1.2 mg/dL
same,"Triglyceride, LDL (16 to 30 nm)",[3]; [5],9.5 ± 2.3 mg/dL
same,"Triglyceride, VLDL (30 to 80 nm)",[3]; [5],38.1 ± 19.4 mg/dL
